In brackets after ≈: the same amount, converted by molar mass.

The test system of data set [1] is Onchocerca lienalis. The data set is described as follows: (§1) WHO-TDR: Onchocerciasis. The data set is classed as functional. The arrangement: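 at 12.5 µM on microfilariae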. The procedure, abridged:
(§2)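 Whole-organism screen of a 10,000-compound diverse library from Life Chemicals, filtered for drug-likeness and reactive groups, against microfilariae of Onchocerca ochengi or Onchocerca lienalis, used as animal-pathogen stand-ins for the human parasite. The assay followed previously published standard procedures, with reference drugs as positive controls. Activity is reported as percent inhibition and as IC50.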

In another data set the test system is Trypanosoma cruzi. The data set can be described thus: WHO-TDR: Chagas disease. The format is functional, organism-based, Homo sapiens. The conditions noted are these: MRC5. The method in brief: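 Each IC50 reflects antiparasitic potency against intracellular amastigotes of Trypanosoma cruzi Tulahuen CL2 beta-galactosidase strain. These were cultured in MRC-5SV2 human lung fibroblasts and exposed to a 10,000-compound diverse Life Chemicals library screened according to published standard procedures with a reference drug as positive control.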

For data set [2], the system named is Brugia malayi. The data set can be described thus: (§3) WHO-TDR: Lymphatic Filariasis. The format is functional. Also on record: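 tested at 10 µM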. The method in brief: (§4)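 Whole-organism screen of a 10,000-compound diverse library from Life Chemicals, filtered for drug-likeness and reactive groups, against Brugia malayi microfilariae. The assay followed previously published standard procedures, with reference drugs as positive controls. Activity is reported as percent inhibition and as IC50.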

In a further data set the test system is Leishmania infantum. The data set is described as follows: WHO-TDR: Leishmaniasis. As to conditions: Macrophage. The data set is classed as functional, organism-based, Mus musculus. The method in brief:
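A diverse library of 10,000 compounds from Life Chemicals, filtered for drug-likeness and reactive groups, was screened against whole organisms. The targets were intracellular amastigotes of Leishmania infantum MHOM/MA(BE)/67 growing in murine peritoneal macrophages. Previously published standard procedures were followed, with a reference drug as positive control. Antiparasitic potency is given as IC50.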

The nature of data set [3]: WHO-TDR: Cytotoxicity. The data set is classed as toxicity, cell-based. As to conditions: human, MRC5 cells.
Data set [4] relates to Trypanosoma brucei brucei. The data set can be described thus: WHO-TDR: Human African Trypanosomiasis (HAT). The format is functional, organism-based. The conditions noted are these: Squib-427. The procedure, abridged:
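A diverse library of 10,000 compounds from Life Chemicals, filtered for drug-likeness and reactive groups, was screened against bloodstream forms of Trypanosoma brucei Squib 427 strain in a whole-organism assay. Previously published standard procedures were followed, with reference drugs serving as positive controls. Antiparasitic potency is given as IC50.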

Data set [5] concerns Onchocerca lienalis. The description is as §1. The format is functional, organism-based. The method in brief: as §2
In another data set the test system is Plasmodium falciparum K1. The data set can be described thus: WHO-TDR: Malaria. The data set is classed as functional, organism-based, Homo sapiens. The conditions noted are these: Erythrocyte. The method in brief: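 A diverse library of 10,000 compounds from Life Chemicals, filtered for drug-likeness and reactive groups, was screened against the intra-erythrocytic Plasmodium falciparum K1 strain in human red blood cells. Previously published standard procedures were followed, with a reference drug as positive control. Antiplasmodial potency is given as IC50.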

In data set [6] the test system is Schistosoma mansoni. The data set can be described thus: (§5) WHO-TDR: Schistosomiasis. The data set is classed as functional. Also on record: concentration or dose not given beside the values. The method in brief: (§6)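 Whole-organism screen of a 10,000-compound diverse library from Life Chemicals, filtered for drug-likeness and reactive groups, against larval and/or adult worms of Schistosoma mansoni Puerto Rican strain. The assay followed previously published standard procedures, with a reference drug as positive control. Activity is reported as percent inhibition and as IC50.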

Data set [7] relates to Brugia malayi. The data set is described as §3. The format is functional. The arrangement: concentration or dose not given beside the values. The method in brief: as §4
This is another data set of the same source.

The subject of data set [8] is Brugia malayi. The data set is described as §3. The format is functional, organism-based. The procedure, abridged: as §4
The subject of data set [9] is Brugia malayi. The data set is described as §3. The data set is classed as functional, organism-based. The method in brief: as §4
The source holds these as a separate data set.

In data set [10] the test system is Schistosoma mansoni. Described as §5. The data set is classed as functional, organism-based. The procedure, abridged:
as §6

As for `CCn1nnc2c(N3CCN(C(c4ccccc4)c4ccccc4)CC3)ncnc21`, the % Inhibition (usually the drop in the measured response relative to a control, in per cent) in the data set with Onchocerca lienalis [1] was 100%; in the data set on Brugia malayi [2] it was 0%; with Schistosoma mansoni [6], 0%. The IC50 – broadly, the concentration that gives 50% inhibition – was 3.62 µg/mL (≈ 9.06 µM) with Trypanosoma cruzi; > 12 µg/mL in the data set with Leishmania infantum; > 12 µg/mL in data set [3]; 3.83 µg/mL (≈ 9.6 µM) in data set [4]; 1.48 µg/mL (≈ 3.7 µM) in the data set with Onchocerca lienalis [5]; > 12 µg/mL with Plasmodium falciparum K1.
As to `O=C(Nc1nc2c(s1)CSc1ccccc1-2)C1COc2ccccc2O1` (configuration not stated), the “% Inhibition” value with Onchocerca lienalis [1] was determined as 100%; with Brugia malayi [7] it was 0%; with Brugia malayi [2] it was 33.33%; with Schistosoma mansoni [6], 100%. The IC50 in the data set on Trypanosoma cruzi stood at 0.502 µg/mL (≈ 1.31 µM); in the data set on Leishmania infantum, 0.782 µg/mL (≈ 2.04 µM); in data set [3], 2.62 µg/mL (≈ 6.86 µM); in data set [4] it was 0.367 µg/mL (≈ 0.96 µM); in the data set with Onchocerca lienalis [5], 1.42 µg/mL (≈ 3.71 µM); in the data set with Plasmodium falciparum K1, 4.75 µg/mL (≈ 12.4 µM).
Take `O=C(Nc1nc(-c2ccccn2)cs1)c1ccc(Cl)s1`: in the data set on Onchocerca lienalis [1], the “% Inhibition” value is 100%. Also, the half-inhibitory concentration (IC50) in the data set on Trypanosoma cruzi was < 0.0965 µg/mL; in the data set on Leishmania infantum, 1.9 µg/mL (≈ 5.9 µM); in data set [3] it was 4.39 µg/mL (≈ 13.6 µM); in data set [4], 0.309 µg/mL (≈ 0.96 µM); with Onchocerca lienalis [5], 0.344 µg/mL (≈ 1.07 µM); with Plasmodium falciparum K1, 0.564 µg/mL (≈ 1.75 µM).
In the case of `O=C(COc1cccc2c1CCN(Cc1ccccc1F)C2=O)N1CCC(Cc2ccccc2)CC1`, the “% Inhibition” value with Onchocerca lienalis [1] is 0%; with Brugia malayi [7] it was 100%; with Brugia malayi [2], 100%; in the data set on Schistosoma mansoni [6] it was 0%. Further, the IC50 with Trypanosoma cruzi came out at 0.557 µg/mL (≈ 1.14 µM); with Brugia malayi [8], 5.19 µM; in the data set on Leishmania infantum it was 4.73 µg/mL (≈ 9.71 µM); in data set [3] it was 4.56 µg/mL (≈ 9.37 µM); in data set [4], 0.473 µg/mL (≈ 0.971 µM); in the data set on Plasmodium falciparum K1 it was 4.54 µg/mL (≈ 9.33 µM). In the data set with Brugia malayi [9], this molecule displayed a half-maximal inhibitory concentration (IC50) of 4.95 µM.
Consider `CC(C)N1CCc2c(sc(NC(=O)c3cc4c(ccc5ccccc54)oc3=O)c2C(N)=O)C1`, for which the “% Inhibition” value in the data set on Onchocerca lienalis [1] is given as -1%; in the data set on Brugia malayi [7] it was 100%; in the data set on Brugia malayi [2], 100%; in the data set with Schistosoma mansoni [6], 0%. Besides, the IC50 in the data set with Trypanosoma cruzi was found to be 0.149 µg/mL (≈ 0.323 µM); with Brugia malayi [8], 0.53 µM; in the data set on Leishmania infantum it was 0.484 µg/mL (≈ 1.05 µM); in data set [3] it was 0.416 µg/mL (≈ 0.901 µM); in data set [4] it was 0.478 µg/mL (≈ 1.04 µM); with Plasmodium falciparum K1, 0.572 µg/mL (≈ 1.24 µM). In the data set on Brugia malayi [9], this molecule returned an IC50 of 0.53 µM.
In the case of `CCOC(=O)N1CCc2c(sc(NC(=O)c3nc4ccccc4s3)c2C(N)=O)C1`, the “% Inhibition” value in the data set with Onchocerca lienalis [1] and in the data set on Schistosoma mansoni [6] was 100% throughout. The concentration for half-maximal inhibition (IC50) with Trypanosoma cruzi stood at 1.52 µg/mL (≈ 3.54 µM); in the data set on Leishmania infantum, 4.18 µg/mL (≈ 9.71 µM); in data set [3], 4.58 µg/mL (≈ 10.6 µM); in the data set on Schistosoma mansoni [10], 6.7 µM; in data set [4], 4.18 µg/mL (≈ 9.71 µM); in the data set with Onchocerca lienalis [5], 1.75 µg/mL (≈ 4.06 µM). This molecule gave an IC50 in the data set on Plasmodium falciparum K1 of 0.746 µg/mL (≈ 1.73 µM).

(Values after ChEMBL document CHEMBL2093137, “WHO-TDR NTD Screening”.)
